Experimental data reported in the RNAGym collection of RNA variant scans (doi:10.1126/science.aae0568).
Fewer inactive variants are shown than the library holds.

B1: tRNA (parent)
chain: GUUCCGUUGGCGUAAUGGUAACGCGUCUCCCUCCUAAGGAGAAGACUGCGGGUUCGAGUCCCGUACGGAACG

Variants of: B1
Test: yeast fitness relative to wild type (ratio to wild type); higher = fitter; tRNA-Arg(CCU), competitive growth, 37 C, YPD
Procedure, shortened: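 Changes in genotype frequencies gave Darwinian fitness relative to wild type. Frequencies were read by 100-nucleotide paired-end sequencing of gene amplicons before and after pooled Saccharomyces cerevisiae strains, carrying tRNA-Arg(CCU) gene variants at the native locus, were competed in YPD at 37°C for 24 hours in six replicates. A genotype was kept only with ≥ 100 starting reads, and estimates < 0.5 were set to 0.5.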

First: GUUCGGUUGGCGGAAUGGUAAGGCGUCUGCCUCCUAAGGUGAAGACUGCGGGUCCGAGUCGCGUACGGAACG [C5G U13G C22G C29G A40U U54C C61G]
Second: GUUCGGUUGGCGAAAUGGUAAGGCGUCUCCCUCCUAAGGAGAAGACUGCGGGUUCGAGACCCGUACGGAACG [C5G U13A C22G U59A]
The yeast fitness of the first is higher: 0.567 for the first, no more than 0.5 for the second.

GUUCGGUUGGCGUAACGGUAACGUGUCUCCCUCCUAAGGAGAAGACUGCGGGUUCGAGUCCCGUACGGAACG [C5G U16C C24U] and GUUCGGUUGGCGUAAUGGUAACGCGCCUCCCUCCUAAGGAGGAGACUGCGGGUUCGGGUCCCGUACGGAGCG [C5G U26C A42G A57G A70G] cannot be ordered by yeast fitness: no more than 0.5 for the first, no more than 0.5 for the second.

Compared with GUUCGGUUGGCGCAAUGGUAAGGCGUCUCCCUACUAAGGAGAAGACUGCGGGUUCGAGUCCCGUACGGAACG [C5G U13C C22G C33A], GUUCGGUUGGCGUAAUGGUAACGCGUCUCCCUCCUAAGGAGAAGACUGCGGGCUCGAGUCCCGUCCGGAACG [C5G U53C A65C] is lower in yeast fitness: 0.635 for the first, no more than 0.5 for the second.

First: GUUCGGUUGGCGUAAUGGGAAUGCGUCUCCCUCCUAAGGAGACGACUGCGAGUUCGAGUCCCGUACGGAACG [C5G U19G C22U A43C G51A]
Second: GUUCGGUGGGGGUAAUGGUAACGCGUCUCCCUCCUAAGGAGAAGACUGCGGGUUCGAGUCCCGUACGGAACG [C5G U8G C11G]
The yeast fitness of the first is lower: no more than 0.5 for the first, 0.509 for the second.

GUUCGGUUGGCGGAAUGGUUACGCGUCUCCCUCCUAAGGAGAAGACUGCGGGUUCGAGUCCCGUACGGAACG [C5G U13G A20U] and GUUCGGUUGGCGCAAUGGUACCGCGUCUCCCUCCUAAGGAGAAGACUGCGGGUUCGAGUCCCGUACGGACCG [C5G U13C A21C A70C] cannot be ordered by yeast fitness: no more than 0.5 for the first, no more than 0.5 for the second.

Compared with GUUCGGUUGGCGAAAUGGUAAGGCGUCUGCCUCCUAAGGUGAAGACUGCGGGUUCGAGUCCCGUACGGAACG [C5G U13A C22G C29G A40U], GUUCGGUUGGCGAAAUGGUAAGGCGUCUGCCUCCUAAGGUGAAGACUGCGGGUCCGAGUCCCGUACGGAACG [C5G U13A C22G C29G A40U U54C] is lower in yeast fitness: 0.556 for the first, no more than 0.5 for the second.

Going from GUUCGGUUGGCGCAAUGGUAACGCGUCUCCCUCCUAAGGAGAAGACUGCGGGUUCGAGUCCUGUACGGAACG [C5G U13C C62U] to GUUCGGUUGGCGUAAUGGUAACGCGUCUCCCUCCCAAGGAGAAGACUGCGGGUUCGAGUCCCGUAUGGAACG [C5G U35C C66U], the yeast fitness falls from 0.602 to 0.546.

Going from GUUCGGUUGGCGUAAUGGUAACGCGACUCCCUCCUCAGGAGAAGACUGCGGGUUCGAGUCGCGUACGGGACG [C5G U26A A36C C61G A69G] to GUUCGGUUGGCGUAAUGGUAACGCGUCGCCUUCCUAAGGAGAAGACUGCGAGUACGAGACCCGUACGGAACG [C5G U28G C31U G51A U54A U59A], the yeast fitness rises from no more than 0.5 to 0.522.

Going from GUUCGGUUGGCGUAAUGGGAAUGCGUCUCCCCCCUAAGGAGAAGACUGCGGGUUCGAGUCCCGUCUGGAACG [C5G U19G C22U U32C A65C C66U] to GUUCGGUUGGCGUAAUGGUAACGCGUCUCCCUCCUAAGGAGAAGACAGCGGGUUCGAAUCCCGUACGGAACG [C5G U47A G58A], the yeast fitness rises from no more than 0.5 to 0.567.

Going from GUUCGGUUGGCGUAAAGGUAACGCGUCUUCCUCCUAAGGUGAAGACUGCGGGUUCGAGUCCCGUACGGAACG [C5G U16A C29U A40U] to GUUCGGUUGGCGUAAUGGCAACGCGUCUCCCUCCUAAGGAGAAGACUGCGGGUUCGUGUCCCGUACGGAACG [C5G U19C A57U], the yeast fitness rises from 0.523 to 0.533.

GUUCGGUUGGCGUAACGGUGACGCGUCUCCCUCCUAAGGAGAAGACUGCGGGUUCGAGUCCCGUACGGAACG [C5G U16C A20G] and GUUCGGUUGGCGGUAUGGUAACGCGUCUCCCUCCUAAGGAGAAGACUCCGGGUUCGAGUCCCGUACGGAACG [C5G U13G A14U G48C] cannot be ordered by yeast fitness: no more than 0.5 for the first, no more than 0.5 for the second.

GUUCGGUUGGCGUAAUGGUAACGCGUCUCCCACCUAAGGAGAAGACUCCGGGUUCGAGUCCUGUACGGAACG [C5G U32A G48C C62U] and GUUCGGUUGGCGUAAAGGUAACGCGUCUCCCUCCUAAGAAGAAGACUGCGGGUUCGAGUCCCGUACGGAACG [C5G U16A G39A] cannot be ordered by yeast fitness: no more than 0.5 for the first, no more than 0.5 for the second.

GUUCGGUUGGCGUAAAGGUAACGCGUCUUCCUCCUAAGGUGAAGACUGCGGAUUCGAGUCCCGUCCGGAACG [C5G U16A C29U A40U G52A A65C] and GUUCGGUUGGCGUAAUGGCAACGCGUCUCCCUCCAAAGGAGACGACUGCGGGUUCGAGUCCCGUACGGAACG [C5G U19C U35A A43C] cannot be ordered by yeast fitness: no more than 0.5 for the first, no more than 0.5 for the second.

Compared with GUUCGGUUGGCGUAAUGGUAACGCGCCUCUCUCCUAAGGAGAAGACUGUGGGUUCGAGUCCCGUACGGAACG [C5G U26C C30U C49U], GUUCGGUUGGCGUAAUGGUAACGCGUCUCCCACCUAAGGAGAAGACUGCGGGUUCGAGUCCCGUACGGAACG [C5G U32A] is higher in yeast fitness: no more than 0.5 for the first, 0.678 for the second.

First: GUUCGGUUGGCGUAAUGGUAACGCGUCUCCCGCCUAAGGAGAAGACUGCGGGUUCGAGUCCCGUACGGAACG [C5G U32G]
Second: GUUCGGUUGGCGCAAUGGUAACGCGUCUCCCUCCCAAGGAGAAGACUGCGGGUUCGAGUCCCGUACGGAACG [C5G U13C U35C]
The yeast fitness of the first is higher: 0.776 for the first, no more than 0.5 for the second.

Going from GUUCGGUUGGCGUAAAGGUAACGCGUCUCCCUCCUAAGGAGAGGACUGCGGGUUCGAGUCCCUUACGGAACG [C5G U16A A43G G63U] to GUUCGGUUGGCGUAAUGGCAACGUGUCUCCCUCCUAAGGAGAAGACUGCGGGUUCGAGUCCCGUACGGAACG [C5G U19C C24U], the yeast fitness rises from 0.524 to 0.684.

First: GUUCGGUUGGCGUAAAGGUAACGCGUCUUCCUCCUAAGGUGAAGACUGCGGGUUCGAGUCCCGUCCGGAACG [C5G U16A C29U A40U A65C]
Second: GUUCGGUUGGCGUAAUGGUAACGCGUCACCCUCCUAAGGAGAAGACUGCGGGUUCGAGUCCCGUACCGAACG [C5G U28A G67C]
The yeast fitness of the first is lower: no more than 0.5 for the first, 0.634 for the second.

Going from GUUCGGUUGGCGUAAAGGUAACGCGUCUCCCUCCUAAGGAGAAGACUGCGGGUUCGAGUCCCGUACGGUACG [C5G U16A A69U] to GUUCGGUUGGCGUAAUGGUAACGCGGCUCCCUCGUAAGGCGAAGAUUGGGGGUUCGAGUCCCGUACGGAACG [C5G U26G C34G A40C C46U C49G], the yeast fitness rises from no more than 0.5 to 0.558.

Going from GUUCGGUUGGCGAAAUGGUAACGCGUCUCCCUCCUAAGGAGAAGACUGCGGGUUCGAGUCCCGUGCGGAACG [C5G U13A A65G] to GUUCGGUCGGCGUAAUGCUAACGCGUCUCCCUCCUAAGGAGAAGACUGCGGGUUCGAGUCUCGUCCGGAACG [C5G U8C G18C C61U A65C], the yeast fitness falls from 0.603 to no more than 0.5.
